Activity calls are given as the source filed them. No cut-off for these calls is given here. Where a SMILES comes first, the peptide text is derived from it. The star is where a group is joined. Cbz = O=C(OCc1ccccc1)*
Experiments:
[1] = target: T1, Isocitrate lyase 1 (Mycobacterium tuberculosis (strain CDC 1551 / Oshkosh)) (UniProt P9WKK6); assay: Binding affinity to Mycobacterium tuberculosis ICL1 expressed in Escherichia coli BL21(DE3) assessed as increase in melting temperature at 1 mM in presence of MgCl2 by SYPRO orange dye based fluorescence assay
T1 sequence (whole entry): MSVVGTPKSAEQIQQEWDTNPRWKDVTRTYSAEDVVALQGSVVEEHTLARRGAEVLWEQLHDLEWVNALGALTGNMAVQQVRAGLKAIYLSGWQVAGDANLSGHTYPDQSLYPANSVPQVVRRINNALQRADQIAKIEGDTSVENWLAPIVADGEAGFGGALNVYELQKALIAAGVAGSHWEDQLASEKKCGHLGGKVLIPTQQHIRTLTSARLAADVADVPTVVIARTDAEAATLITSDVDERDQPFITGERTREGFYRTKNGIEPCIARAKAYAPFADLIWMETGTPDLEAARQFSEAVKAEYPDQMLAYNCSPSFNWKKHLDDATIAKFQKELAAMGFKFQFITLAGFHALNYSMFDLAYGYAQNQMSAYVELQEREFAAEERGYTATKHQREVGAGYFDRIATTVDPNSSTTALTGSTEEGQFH

[2] = target: T1, Isocitrate lyase 1 (Mycobacterium tuberculosis (strain CDC 1551 / Oshkosh)); assay: Inhibition of Mycobacterium tuberculosis ICL1 expressed in Escherichia coli BL21(DE3) at 100 uM using DL-isocitrate as substrate incubated for 25 mins in presence of MgCl2 by 1H NMR method
Summary of the method: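 Direct 1H NMR time course at 500 MHz, 300 K, with excitation-sculpting water suppression. Sample: 190 nM ICL1, 1 mM DL-isocitrate, 5 mM MgCl2, 100 μM inhibitor, 50 mM Tris-D11 pH 7.5 in 90% H2O/10% D2O. Substrate consumption and product formation are tracked directly. Initial rates come from linear fits up to 20% turnover. Run in triplicate.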

Isocitrate lyase 1 [3] = target: T2, Isocitrate lyase 1 (Mycobacterium tuberculosis (strain CDC 1551 / Oshkosh), UniProt P9WKK6); assay: Inhibition of Mycobacterium tuberculosis ICL1 expressed in Escherichia coli BL21(DE3) using DL-isocitrate as substrate incubated for 25 mins in presence of MgCl2 by 1H NMR method
T2 sequence (P9WKK6 whole entry): T1 sequence (whole entry)
Summary of the method: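 1H NMR assay at 500 MHz, 300 K, water-suppressed spectra recorded over time. Sample: 190 nM ICL1, 1 mM DL-isocitrate, 5 mM MgCl2, varying inhibitor concentrations, 50 mM Tris/Tris-D11 pH 7.5 in 90% H2O/10% D2O. Initial rates from linear fits up to 20% turnover; IC50 from a 3-parameter sigmoid fit. Triplicate measurements, errors given as SD.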

[4] = target: T1, Isocitrate lyase 1 (Mycobacterium tuberculosis (strain CDC 1551 / Oshkosh)); assay: Binding affinity to Mycobacterium tuberculosis ICL1 expressed in Escherichia coli BL21(DE3) assessed as melting temperature at 1 mM in presence of MgCl2 by SYPRO orange dye based fluorescence assay (reference value: 43 degC)
Isocitrate lyase 1 [5] = target: T2, Isocitrate lyase 1; assay: Inhibition of Mycobacterium tuberculosis ICL1

SMILES | ΔTm [1] [°C] | inhibition [2] | also measured
NC(CC(=O)O)c1cccnc1 (stereo not given) | > 0.5 | – | –
O=C(O)COc1ccc(C(=O)Cc2ccc3c(c2)OCCCO3)c(O)c1 | > 0.5 | – | –
CCOC(=O)c1cc2cc(CC(=O)c3ccc(OC)cc3O)ccc2o1 | – | inactive | –
CCOC(=O)c1ccc(CC(=O)c2oc3cc(O)ccc3c2C)o1 | > 0.5 | Active | IC50 (Isocitrate lyase 1 [3]): > 100 µM
CC(Oc1ccc2c3c(c(=O)oc2c1)CCC3)C(=O)NCC1CCC(C(=O)O)CC1 (stereo not given) | > 0.5 | – | –
O=C(O)C(=O)CBr [BROMOPYRUVATE] | – | Active | Tm [4]: 52.5 °C; IC50 (Isocitrate lyase 1 [3]): 17.5 µM
CCCCCCc1cc(C(=O)Cc2cc3ccccc3o2)c(O)cc1O | – | inactive | –
COc1ccc(O)c(C(=O)CC(=O)c2ccccc2)c1 | > 0.5 | – | –
CC(C)C(NC(=O)OCc1ccccc1)C(=O)NCC(=O)NC(Cc1c[nH]c2ccccc12)C(=O)O (stereo not drawn) (Cbz-Val-Gly-Trp-OH; configuration not given here) | > 0.5 | – | –
CC(C)[C@H](NC(=O)COc1ccc(C(=O)COc2ccccc2)c(O)c1)C(=O)O | > 0.5 | – | –
CCCCc1cc(C(=O)Cc2cc3ccccc3o2)c(O)cc1O | – | inactive | –
COc1ccc2oc(C(=O)OCC(=O)c3ccc(C)s3)c(C)c2c1 | – | inactive | –
CCOC(=O)c1oc2ccc(CC(=O)c3c(C)cc(O)cc3O)cc2c1C | – | inactive | –
COc1cc(OC)c(C(=O)COC(=O)c2oc3ccccc3c2C)c(OC)c1 | – | inactive | –
COC(=O)/C=C/C(=O)c1ccc(OC)cc1 | – | inactive | Tm [4]: 37.6 °C; IC50 (Isocitrate lyase 1 [3]): 250 µM; IC50 (Isocitrate lyase 1 [5]): 30.9 µM
O=C(O)C1=CC=C(COc2ccc3ccc(=O)oc3c2)C1 | > 0.5 | – | –

SMILES | ΔTm [1] [°C] | inhibition [2] | also measured
Nc1ccc([C@H](O)[C@@H](N)CO)cc1 | > 0.5 | – | –
COc1ccc(C(=O)COC(=O)c2oc3ccc(OC)cc3c2C)c(OC)c1 | – | inactive | –
Cc1ccc(C(=O)CC(=O)c2ccco2)c(O)c1 | > 0.5 | – | –
CCOC(=O)c1cc2cc(CC(=O)c3ccc(O)cc3O)ccc2o1 | > 0.5 | Active | IC50 (Isocitrate lyase 1 [3]): > 100 µM
Nc1ccc(C(=O)CC(=O)Nc2cc(C(=O)O)cc(C(=O)O)c2)cc1 | > 0.5 | – | –
CCCc1cc(C(=O)Cc2cc3ccccc3o2)c(O)cc1OC | – | inactive | –
O=C(O)CC[N+](=O)[O-] | – | Active | Tm [4]: 40.9 °C; IC50 (Isocitrate lyase 1 [3]): 14.7 µM
O=C(O)CNC(=O)c1ccc(NC(=O)/C(=C/c2ccccc2)NC(=O)c2ccccc2)cc1 | > 0.5 | – | –
O=C(Cc1ccc2cccnc2c1)c1ccc(O)cc1O | > 0.5 | – | –
O=C(COc1ccccc1Br)c1ccc(O)cc1O | > 0.5 | – | –
NC(Cc1c[nH]c2ccccc12)C(=O)NCc1ccco1 (stereo not given) | > 0.5 | – | –
CCc1cc(C(=O)Cc2cc3ccccc3o2)c(O)cc1OC | – | inactive | –
CCCc1cc(C(=O)Cc2cc3ccccc3o2)c(O)cc1O | > 0.5 | – | –
COc1ccc(OCC(=O)c2c(O)cc(O)cc2O)cc1 | > 0.5 | – | –
COc1ccc(CC(=O)Nc2ccc(O)cc2C(=O)O)cc1 | > 0.5 | – | –
C=C(CC(=O)O)C(=O)O [ITACONATE] | – | Active | Tm [4]: 53.3 °C; IC50 (Isocitrate lyase 1 [3]): 29.4 µM
